From ChEMBL document CHEMBL4038303, “Simultaneous Drug Targeting of the Promoter MYC G-Quadruplex and BCL2 i-Motif in Diffuse Large B-Cell Lymphoma Delays Tumor Growth” (J Med Chem, 2017)
The source made the active and inactive calls. The rule behind the calls is not given here.

What was measured:
Homo sapiens [1] = species on record: Homo sapiens; assay: Binding affinity to c-myc G-quadruplex DNA in human HT cells assessed as downregulation of MYC mRNA levels at 0.25 to 3 uM after 6 hrs by qPCR method; format: cell-based
HT = assay: Down regulation of BLC2 mRNA level in human HT cells up to 3 uM after 24 hrs by qPCR method; format: functional, cell-based
How it was run: (§1)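 DLBCL lines grown in RPMI with 10% FBS (SUDHL4 15% FBS) and penicillin/streptomycin. Cells exposed for 24 h to rising concentrations up to 3 μM; DMSO as vehicle control. Total RNA isolated, target mRNA measured by TaqMan real-time qPCR, normalized to TBP and expressed relative to untreated cells; triplicate experiments, two-tailed t test.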

U2932 [2] = assay: Potentiation of CPA-induced antitumor activity against human U2932 cells xenografted in SCID mouse assessed as tumor growth inhibition at 7.5 mg/kg, ip for 5 days cotreated with 10 mg/kg NSC-59276 measured on day 9 post first treatment (reference value: 50%); format: functional
How it was run: (§2)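 U2932 DLBCL cells (10 × 10^6 in 100 μL sterile saline, viability >91%) injected subcutaneously into left flank of SCID mice (6−8 weeks, immunoglobulin ≤20 μg/mL). Mice pair-matched by tumor volume. Drugs given ip daily for 5 days, CPA 30 mg/kg; controls received all diluents. Tumor volume = a2 × b/2 (a smallest, b largest diameter); n = 5−8; Grubbs' test for outliers.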

Mus musculus [3] = assay: Reduction in Myc mRNA level in SCID mouse xenografted with human U2932 cells at 10 mg/kg, ip administered for 5 consecutive days cotreated with CPA and NSC-59276 by qPCR method; format: functional, organism-based
How it was run: (§3)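 Tumors from U2932 xenograft SCID mice given ip treatment daily for 5 days were harvested. Total RNA was taken from the same tumor preparations used for protein lysates, and MYC or BCL2 mRNA was quantified by TaqMan qPCR normalized to TBP. Comparisons were made with diluent-treated mice or CPA-only mice.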

U2932 [4] = assay: Potentiation of CPA-induced antitumor activity against human U2932 cells xenografted in SCID mouse assessed as tumor growth inhibition at 7.5 mg/kg, ip for 5 days cotreated with 10 mg/kg NSC-59276 measured on day 12 post first treatment (reference value: 67%); format: functional; how it was run: as §2
U2932 [5] = assay: Potentiation of CPA-induced antitumor activity against human U2932 cells xenografted in SCID mouse assessed as reduction in tumor burden at 2.5 mg/kg, ip administered for 5 consecutive days measured up to 10 days post first treatement; format: functional, organism-based
How it was run: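 SCID mice bearing subcutaneous left-flank U2932 xenografts (10 × 10^6 cells in saline), pair-matched by tumor volume. Test agent given ip daily for 5 days with 50 mg/kg CPA; diluent-treated and CPA-alone controls. Tumor volume estimated as a2 × b/2 from smallest and largest diameters. Grubbs' test for outliers; two-tailed Student's t test.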

Homo sapiens [6] = species on record: Homo sapiens; assay: Binding affinity to c-myc G-quadruplex DNA in BCL2 translocation-positive human SUDHL4 cells assessed as downregulation of MYC mRNA levels up to 3 uM after 24 hrs by qPCR method relative to control; how it was run: as §1
Homo sapiens [7] = species on record: Homo sapiens; assay: Binding affinity to c-myc G-quadruplex DNA in human VAL cells assessed as downregulation of MYC mRNA levels at 0.25 to 3 uM after 6 hrs by qPCR method; format: cell-based
U2932 [8] = assay: Antitumor activity against human U2932 cells xenografted in SCID mouse assessed as reduction in tumor burden at 5 to 7.5 mg/kg, ip for 5 days cotreated with 10 mg/kg NSC-59276 measured on day 9 to 15 post first treatment; format: functional, organism-based; how it was run: as §2
Homo sapiens [9] = species on record: Homo sapiens; assay: Stabilization of c-myc G-quadruplex DNA in MYC translocation-positive and BCL2 amplification-positive human U2932 cells assessed as potentiation of CPA-induced apoptosis by measuring increase in caspase-3 activity at 3 uM after 24 hrs in presence of NSC-59276 by AFC based fluorescence assay (reference value: 30%)
Homo sapiens [10] = species on record: Homo sapiens; assay: Binding affinity to c-myc G-quadruplex DNA in BCL2 translocation-positive human SUDHL4 cells assessed as downregulation of MYC mRNA levels at 0.25 to 3 uM after 6 hrs by qPCR method
Mus musculus [11] = assay: Reduction in Bcl2 mRNA level in tumor of SCID mouse xenografted with human U2932 cells at 5 to 7.5 mg/kg, ip administered for 5 consecutive days cotreated with CPA and NSC-59276 by qPCR method; format: functional, organism-based; how it was run: as §3
Homo sapiens [12] = species on record: Homo sapiens; assay: Binding affinity to c-myc G-quadruplex DNA in BCL2 and MYC translocation-positive human VAL cells assessed as downregulation of MYC protein levels up to 3 uM after 24 hrs by Western blot analysis
How it was run: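 Cell lines treated 24 h with compound up to 3 μM, with untreated and DMSO-treated controls. Lysates (20 μg total protein) probed by Western blot for BCL2 or MYC with antibodies at 1:1000; actin as loading control. Blots representative of triplicate experiments.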

Mus musculus [13] = assay: Toxicity in scid mouse xenografted with human U2932 cells assessed as survival at 5 mg/kg, ip administered for 5 consecutive days cotreated with NSC-59276 and CPA; format: organism-based; details: in vivo
How it was run: (§4)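 SCID mice (6−8 weeks, female or male, serum immunoglobulin ≤20 μg/mL by ELISA) implanted subcutaneously in left flank with 10 × 10^6 U2932 cells in 100 μL saline; pair-matched by tumor volume; dosed ip daily for 5 days; controls received all compound diluents; tumor volume a2 × b/2; outliers by Grubbs' test; two-tailed t test with Šidák–Bonferroni correction.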

Homo sapiens [14] = species on record: Homo sapiens; assay: Binding affinity to c-myc G-quadruplex DNA in human HT cells assessed as downregulation of MYC mRNA levels at 3 uM after 24 hrs by qPCR method; format: cell-based; how it was run: as §1
Mus musculus [15] = assay: Effect on BCL2 mRNA level in SCID mouse xenografted with human U2932 cells at 2.5 to 5 mg/kg, ip administered for 5 consecutive days cotreated with CPA by qPCR method; format: functional, organism-based; how it was run: as §3
Homo sapiens [16] = species on record: Homo sapiens; assay: Binding affinity to BLC2 G-quadruplex DNA in BCL2 translocation-positive human SUDHL4 cells assessed as downregulation of BLC2 mRNA levels at 3 uM after 24 hrs by qPCR method; how it was run: as §1
Homo sapiens [17] = species on record: Homo sapiens; assay: Binding affinity to BLC2 i-motif promoter DNA in BCL2 and MYC translocation-positive human VAL cells assessed as downregulation of BLC2 mRNA levels up to 3 uM after 24 hrs by qPCR method; how it was run: as §1
Mus musculus [18] = assay: Toxicity in scid mouse xenografted with human U2932 cells assessed as change in body weight at 5 to 7.5 mg/kg, ip administered for 5 consecutive days in presence of CPA; format: organism-based; details: in vivo
How it was run: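 In the follow-up U2932 subcutaneous xenograft study in SCID mice (pair-matched by tumor volume, n = 5−8), compound at 5 or 7.5 mg/kg was given ip daily for 5 days with 30 mg/kg cyclophosphamide and 10 mg/kg BCL2 i-motif ligand. Diluent was given in place of any absent agent. Body weight and survival were followed.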

Mus musculus [19] = assay: Toxicity in SCID mouse xenografted with human U2932 cells assessed as survival at 7.5 mg/kg, ip administered for 5 consecutive days in presence of CPA; format: organism-based; details: in vivo; how it was run: as §4

Q: What does the source list for `Cc1c2ccncc2c(C)c2c1[nH]c1ccc(OCCN(C)C)cc12.Cl.Cl`?
A: Activity (Homo sapiens [1]): Active; Activity (HT): inactive; TGI (U2932 [2]): 50%; Activity (Mus musculus [3]): Active; TGI (U2932 [4]): 46%; Activity (U2932 [5]): Active; Activity (Homo sapiens [6]): < 90%; Activity (Homo sapiens [7]): Active; Activity (U2932 [8]): inactive; Activity (Homo sapiens [9]): 100%; Activity (Homo sapiens [10]): Active; Activity (Mus musculus [11]): Active; Activity (Homo sapiens [12]): Active; Activity (Mus musculus [13]): Non-Toxic; Activity (Homo sapiens [14]): Active; Activity (Mus musculus [15]): inactive; Activity (Homo sapiens [16]): Active; Activity (Homo sapiens [17]): inactive; Activity (Mus musculus [18]): Non-Toxic; Activity (Mus musculus [19]): Non-Toxic
